Data taken from ChEMBL document CHEMBL1806486, “Discovery and evaluation of 3-phenyl-1H-5-pyrazolylamine-based derivatives as potent, selective and efficacious inhibitors of FMS-like tyrosine kinase-3 (FLT3)” (Bioorg Med Chem, 2011).

Legend:
[1] = biological target: T1, Vascular endothelial growth factor receptor 2 (Homo sapiens, UniProt P35968); assay: Inhibition of recombinant GST-tagged VEGFR2 expressed in Sf9 insect cells at 1 uM after 120 mins by Kinase-Glo assay
[2] = biological target: T2, Receptor-type tyrosine-protein kinase FLT3 (Homo sapiens, UniProt P36888); assay: Inhibition of GST-tagged FLT3 expressing wild type kinase domain expressed in Sf9 insect cells after 4 hrs by Kinase-Glo assay
T2 sequence (P36888 whole entry): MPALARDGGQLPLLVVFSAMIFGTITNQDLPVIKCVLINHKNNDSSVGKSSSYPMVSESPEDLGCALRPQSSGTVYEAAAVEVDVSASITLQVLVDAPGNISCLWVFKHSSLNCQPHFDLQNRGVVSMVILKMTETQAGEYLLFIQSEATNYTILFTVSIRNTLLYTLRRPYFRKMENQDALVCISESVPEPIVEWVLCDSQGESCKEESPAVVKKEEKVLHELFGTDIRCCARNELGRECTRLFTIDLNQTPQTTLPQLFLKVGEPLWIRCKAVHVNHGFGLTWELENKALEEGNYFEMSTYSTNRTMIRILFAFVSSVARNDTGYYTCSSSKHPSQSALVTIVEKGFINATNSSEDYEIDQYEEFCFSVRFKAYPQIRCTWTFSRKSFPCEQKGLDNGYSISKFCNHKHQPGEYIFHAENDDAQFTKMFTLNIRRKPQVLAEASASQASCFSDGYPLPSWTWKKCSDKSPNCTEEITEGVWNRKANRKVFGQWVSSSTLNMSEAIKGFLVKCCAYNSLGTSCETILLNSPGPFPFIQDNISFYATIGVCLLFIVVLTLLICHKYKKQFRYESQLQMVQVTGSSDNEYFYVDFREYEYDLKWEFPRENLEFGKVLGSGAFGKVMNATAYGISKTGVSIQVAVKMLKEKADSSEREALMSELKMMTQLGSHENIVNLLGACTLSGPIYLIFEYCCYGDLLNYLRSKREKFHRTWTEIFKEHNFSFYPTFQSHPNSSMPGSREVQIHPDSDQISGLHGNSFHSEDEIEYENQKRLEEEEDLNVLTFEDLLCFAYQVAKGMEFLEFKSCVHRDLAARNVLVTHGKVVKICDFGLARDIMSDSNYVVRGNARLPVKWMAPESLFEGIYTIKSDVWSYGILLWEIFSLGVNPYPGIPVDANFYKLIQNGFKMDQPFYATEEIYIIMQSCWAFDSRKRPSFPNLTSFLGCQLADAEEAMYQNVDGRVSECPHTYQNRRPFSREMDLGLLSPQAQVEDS

MOLM-13 = assay: Antiproliferation activity against human MOLM13 cells expressing FLT3 mutation assessed as cell viability after 72 hrs by MTS method; format: functional; conditions: MOLM-13, 72 h
[3] = biological target: Vascular endothelial growth factor receptor 1 (Homo sapiens, UniProt P17948); assay: Inhibition of recombinant GST-tagged VEGFR1 expressed in Sf9 insect cells after 120 mins by Kinase-Glo assay
Outline: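 GST-VEGFR1 (R781–I1338) or GST-VEGFR2 (V789–V1356) kinase domain, 50–100 ng, from Sf9 cells. Read-out was Kinase-Glo Plus luminescence.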

Aurora kinase A = biological target: T3, Aurora kinase A (Homo sapiens, UniProt O14965); assay: Inhibition of recombinant GST-tagged Aurora A expressed in Sf9 insect cells after 90 mins by Kinase-Glo assay
T3 sequence (O14965 whole entry): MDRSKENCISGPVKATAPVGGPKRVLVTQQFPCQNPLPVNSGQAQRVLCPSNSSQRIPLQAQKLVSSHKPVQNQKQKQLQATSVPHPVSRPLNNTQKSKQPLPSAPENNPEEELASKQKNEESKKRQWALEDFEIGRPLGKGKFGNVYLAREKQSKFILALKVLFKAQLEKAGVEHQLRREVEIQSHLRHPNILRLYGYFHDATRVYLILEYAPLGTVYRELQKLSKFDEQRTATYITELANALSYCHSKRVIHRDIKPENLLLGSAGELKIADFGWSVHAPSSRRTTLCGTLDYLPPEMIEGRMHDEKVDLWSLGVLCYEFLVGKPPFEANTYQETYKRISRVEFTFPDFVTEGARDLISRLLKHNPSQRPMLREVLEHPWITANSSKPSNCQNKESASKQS
Outline: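 GST-Aurora A kinase domain (S123–S401, 150 ng) from Sf9 cells. Buffer was 50 mM Tris-HCl pH 7.4 with 10 mM NaCl, 10 mM MgCl2, 0.01% BSA and 1 mM DTT. Kinase-Glo Plus was added for 20 min at 25 °C before the luminescence read.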

[4] = Volume of distribution at steady state in Sprague-Dawley rat at 5 mg/kg, iv; format: ADME, organism-based; design: dose 5 mg/kg, route intravenous; conditions: in vivo, read-out: Vdss
[5] = biological target: T1, Vascular endothelial growth factor receptor 2; assay: Inhibition of recombinant GST-tagged VEGFR2 expressed in Sf9 insect cells after 120 mins by Kinase-Glo assay; format: cell-based
Mus musculus [6] = assay: Toxicity in athymic nu/nu nude mouse assessed as lethality at 50 mg/kg, iv for continuous 5 days; format: organism-based; design: dose 50 mg/kg, route intravenous; conditions: in vivo, 120 h
[7] = AUC (0 to infinity) in Sprague-Dawley rat at 5 mg/kg, iv; format: ADME, organism-based; design: time infinity, dose 5 mg/kg, route intravenous; conditions: plasma
Mus musculus [8] = assay: Toxicity in normal mouse assessed as reduction of body weight at 50 mg/kg, iv for continuous 5 days; conditions: in vivo, 120 h
[9] = Clearance in Sprague-Dawley rat at 5 mg/kg, iv; format: ADME, organism-based; design: dose 5 mg/kg, route intravenous; conditions: in vivo
[10] = Half life in Sprague-Dawley rat at 5 mg/kg, iv; format: ADME, organism-based; design: dose 5 mg/kg, route intravenous; conditions: in vivo
[11] = biological target: Receptor-type tyrosine-protein kinase FLT3 (Homo sapiens) (UniProt P36888); assay: Inhibition of GST-tagged FLT3 expressing wild type kinase domain expressed in Sf9 insect cells at 1 uM after 4 hrs by Kinase-Glo assay
MOLT-4 = assay: Antiproliferation activity against human MOLT4 after 72 hrs by MTS method; format: functional; conditions: MOLT-4, 72 h
[12] = Antiproliferation activity against human RS4:11 cells expressing wild type FLT3 after 72 hrs by MTS method; format: functional; conditions: RS4-11, 72 h
MV4-11 = assay: Antiproliferation activity against FLT3/ITD harboring human MV4-11 cells after 72 hrs by MTS method; format: functional; conditions: MV4-11, 72 h
K562 = assay: Antiproliferation activity against human K562 cells expressing wild type BCR/ABL after 72 hrs by MTS method; format: functional; conditions: K562, 72 h
[13] = biological target: Aurora kinase A (Homo sapiens) (UniProt O14965); assay: Inhibition of recombinant GST-tagged Aurora A expressed in Sf9 insect cells at 1 uM after 90 mins by Kinase-Glo assay

Chain of Vascular endothelial growth factor receptor 1 (P17948 whole entry, the tested form may be a part): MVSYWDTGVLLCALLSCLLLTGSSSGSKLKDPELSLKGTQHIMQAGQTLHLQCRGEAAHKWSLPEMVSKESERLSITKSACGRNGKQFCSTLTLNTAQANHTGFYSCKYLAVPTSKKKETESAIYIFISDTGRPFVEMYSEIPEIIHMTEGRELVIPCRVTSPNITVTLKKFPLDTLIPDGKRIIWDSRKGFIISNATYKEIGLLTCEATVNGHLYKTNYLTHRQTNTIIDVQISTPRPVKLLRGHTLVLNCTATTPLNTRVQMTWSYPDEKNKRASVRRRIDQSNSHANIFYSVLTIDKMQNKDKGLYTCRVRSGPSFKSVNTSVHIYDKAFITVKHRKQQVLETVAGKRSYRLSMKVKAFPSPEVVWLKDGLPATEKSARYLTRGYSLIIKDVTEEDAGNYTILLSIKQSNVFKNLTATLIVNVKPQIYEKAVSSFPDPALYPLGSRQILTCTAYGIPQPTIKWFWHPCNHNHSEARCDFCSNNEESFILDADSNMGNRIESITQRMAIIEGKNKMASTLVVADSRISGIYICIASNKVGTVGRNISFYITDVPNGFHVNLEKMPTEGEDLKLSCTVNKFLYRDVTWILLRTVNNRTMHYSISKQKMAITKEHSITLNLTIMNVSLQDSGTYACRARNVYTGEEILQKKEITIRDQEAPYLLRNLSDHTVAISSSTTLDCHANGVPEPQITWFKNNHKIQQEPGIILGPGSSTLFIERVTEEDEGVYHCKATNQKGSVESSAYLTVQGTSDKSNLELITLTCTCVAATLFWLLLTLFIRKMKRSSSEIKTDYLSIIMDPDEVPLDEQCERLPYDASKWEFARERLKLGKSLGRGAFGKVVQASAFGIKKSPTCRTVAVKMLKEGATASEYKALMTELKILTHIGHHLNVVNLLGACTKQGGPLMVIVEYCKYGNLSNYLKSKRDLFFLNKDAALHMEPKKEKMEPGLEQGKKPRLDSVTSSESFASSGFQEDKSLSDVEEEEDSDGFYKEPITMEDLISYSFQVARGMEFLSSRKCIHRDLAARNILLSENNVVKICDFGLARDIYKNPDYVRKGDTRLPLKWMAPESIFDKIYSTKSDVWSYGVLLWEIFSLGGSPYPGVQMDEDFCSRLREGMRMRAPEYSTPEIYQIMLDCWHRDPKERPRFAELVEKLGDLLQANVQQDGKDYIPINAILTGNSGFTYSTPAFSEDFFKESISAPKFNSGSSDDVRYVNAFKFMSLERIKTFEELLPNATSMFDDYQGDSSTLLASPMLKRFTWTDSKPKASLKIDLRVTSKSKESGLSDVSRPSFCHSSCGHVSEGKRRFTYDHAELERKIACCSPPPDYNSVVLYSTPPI
T1 sequence (P35968 whole entry, the tested form may be a part): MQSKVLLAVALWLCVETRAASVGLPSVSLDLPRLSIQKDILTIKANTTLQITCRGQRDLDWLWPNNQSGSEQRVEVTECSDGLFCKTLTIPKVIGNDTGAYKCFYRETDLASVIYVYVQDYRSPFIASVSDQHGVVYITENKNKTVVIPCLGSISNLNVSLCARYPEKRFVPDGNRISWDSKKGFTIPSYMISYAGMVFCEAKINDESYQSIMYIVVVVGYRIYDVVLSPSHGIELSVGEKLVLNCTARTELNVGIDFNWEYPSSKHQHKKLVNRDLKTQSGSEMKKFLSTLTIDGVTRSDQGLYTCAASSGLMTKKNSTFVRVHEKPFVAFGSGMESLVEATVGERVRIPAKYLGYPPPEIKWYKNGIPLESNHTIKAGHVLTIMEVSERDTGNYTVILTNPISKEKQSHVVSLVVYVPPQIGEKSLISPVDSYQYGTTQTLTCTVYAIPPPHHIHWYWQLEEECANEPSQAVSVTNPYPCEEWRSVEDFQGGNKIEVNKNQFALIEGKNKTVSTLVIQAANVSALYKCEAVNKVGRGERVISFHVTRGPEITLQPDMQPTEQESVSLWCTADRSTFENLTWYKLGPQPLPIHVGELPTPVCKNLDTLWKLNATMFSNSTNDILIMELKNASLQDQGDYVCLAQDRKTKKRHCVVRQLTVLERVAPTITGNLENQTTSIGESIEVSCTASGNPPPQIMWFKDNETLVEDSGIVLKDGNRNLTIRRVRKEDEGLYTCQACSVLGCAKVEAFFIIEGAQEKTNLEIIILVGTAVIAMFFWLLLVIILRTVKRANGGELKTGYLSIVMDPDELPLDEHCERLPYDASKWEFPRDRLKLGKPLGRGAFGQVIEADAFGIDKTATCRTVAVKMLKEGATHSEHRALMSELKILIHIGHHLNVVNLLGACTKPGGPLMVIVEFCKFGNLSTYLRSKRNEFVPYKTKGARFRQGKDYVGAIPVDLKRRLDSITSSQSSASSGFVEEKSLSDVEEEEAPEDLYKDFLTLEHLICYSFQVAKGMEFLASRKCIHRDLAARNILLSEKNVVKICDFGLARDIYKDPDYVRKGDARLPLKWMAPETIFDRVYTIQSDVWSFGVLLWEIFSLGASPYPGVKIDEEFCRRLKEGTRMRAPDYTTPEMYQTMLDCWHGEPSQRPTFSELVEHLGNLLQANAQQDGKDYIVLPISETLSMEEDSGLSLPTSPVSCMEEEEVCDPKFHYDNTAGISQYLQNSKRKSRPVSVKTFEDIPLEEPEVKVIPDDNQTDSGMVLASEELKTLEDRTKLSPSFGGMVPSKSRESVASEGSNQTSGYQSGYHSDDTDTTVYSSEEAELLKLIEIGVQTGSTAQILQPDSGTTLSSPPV

Structure (SMILES) | IC50 [2] [µM] | GI50 (MOLM-13) [µM] | IC50 [3] [µM] | IC50 (Aurora kinase A) [µM] | IC50 [5] [µM] | also measured
O=C(Nc1cc(-c2cccc(NS(=O)(=O)c3ccccc3)c2)n[nH]1)c1ccc(OCCN2CCCC2)cc1 | 0.007 | 0.025 | 0.27 | 1.17 | 0.2 | Vd [4]: 10.7 L/kg; Activity (Mus musculus [6]): Toxic; AUC(0-inf) [7]: 3940 ng·h/mL; Activity (Mus musculus [8]): Toxic; clearance [9]: 22.3 mL/min/kg; half-life [10]: 9.9 h
O=C(Nc1cc(-c2cccc(NS(=O)(=O)c3ccccc3)c2)n[nH]1)c1cccc(N2CCOCC2)c1 | > 1 | 0.26 | > 1 | > 1 | > 1 | –
CN1CCN(c2ccc(C(=O)Nc3cc(-c4cccc(NS(=O)(=O)c5ccccc5)c4)n[nH]3)cc2)CC1 | 0.013 | 0.012 | 0.21 | 0.34 | 0.13 | Vd [4]: 15.5 L/kg; Activity (Mus musculus [6]): Toxic; AUC(0-inf) [7]: 551 ng·h/mL; Activity (Mus musculus [8]): Toxic; clearance [9]: 102 mL/min/kg; half-life [10]: 4.5 h
O=C(O)c1cccc(C(=O)Nc2cc(-c3cccc(NS(=O)(=O)c4ccccc4)c3)n[nH]2)c1 | – | – | – | – | – | inhibition [11]: 56%
CNC(=O)c1cc(Oc2ccc(NC(=O)Nc3ccc(Cl)c(C(F)(F)F)c3)cc2)ccn1 [SORAFENIB] | – | – | – | – | – | GI50 (MOLT-4): 9 µM; GI50 [12]: 9.4 µM; GI50 (MV4-11): 0.03 µM; GI50 (K562): 6.2 µM
O=C(Nc1cc(-c2cccc(NS(=O)(=O)c3ccccc3)c2)n[nH]1)c1ccc(C(F)(F)F)cc1 | > 1 | – | – | – | – | –
CCS(=O)(=O)Nc1cccc(-c2cc(NC(=O)c3ccc(N4CCN(C)CC4)cc3)[nH]n2)c1 | 0.36 | 0.033 | > 1 | > 1 | > 1 | –
Cc1cccc(S(=O)(=O)Nc2cccc(-c3cc(NC(=O)c4ccc(N5CCN(C)CC5)cc4)[nH]n3)c2)c1 | 0.007 | 0.016 | 0.14 | 0.43 | 0.07 | Vd [4]: 2.6 L/kg; Activity (Mus musculus [6]): Toxic; AUC(0-inf) [7]: 1200 ng·h/mL; Activity (Mus musculus [8]): Toxic; clearance [9]: 67.4 mL/min/kg; half-life [10]: 1.7 h
CN1CCN(c2ccc(C(=O)Nc3cc(-c4cccc(NC(=O)c5ccccc5)c4)n[nH]3)cc2)CC1 | 0.27 | 0.21 | – | – | – | –
O=C(Nc1cc(-c2cccc(NS(=O)(=O)c3ccccc3)c2)n[nH]1)c1cccc(C(F)(F)F)c1 | > 1 | – | – | – | – | –
O=C(Nc1cc(-c2cccc(NS(=O)(=O)c3ccccc3)c2)n[nH]1)c1ccccc1 | – | – | – | – | – | inhibition [11]: 54%
CN1CCN(c2ccc(C(=O)Nc3cc(-c4ccc(NS(=O)(=O)c5ccccc5)cc4)n[nH]3)cc2)CC1 | 0.59 | 0.05 | – | – | – | –
O=C(O)c1ccc(C(=O)Nc2cc(-c3cccc(NS(=O)(=O)c4ccccc4)c3)n[nH]2)cc1 | – | – | – | – | – | inhibition [11]: 61%

The remaining compounds from weak to strong by IC50 [2], led by results:

IC50 [2] [µM] | GI50 (MOLM-13) [µM] | IC50 [3] [µM] | IC50 (Aurora kinase A) [µM] | IC50 [5] [µM] | Structure (SMILES) | also measured
0.16 | 0.044 | > 1 | > 1 | > 1 | CC(C)S(=O)(=O)Nc1cccc(-c2cc(NC(=O)c3ccc(N4CCN(C)CC4)cc3)[nH]n2)c1 | –
0.12 | 0.074 | 0.57 | 4.99 | > 1 | CN1CCN(c2ccc(C(=O)Nc3cc(-c4cccc(NS(=O)(=O)c5ccc(Cl)cc5)c4)n[nH]3)cc2)CC1 | –
0.12 | 0.078 | > 1 | > 1 | > 1 | Cc1cccc(S(=O)(=O)Nc2cccc(-c3cc(Nc4cc(N5CCN(C)CC5)nc(C)n4)[nH]n3)c2)c1 | –
0.11 | 0.16 | > 1 | > 1 | > 1 | CCCCS(=O)(=O)Nc1cccc(-c2cc(Nc3cc(N4CCN(C)CC4)nc(C)n3)[nH]n2)c1 | –
0.1 | 0.056 | 2.61 | 1.64 | 2.72 | CCCS(=O)(=O)Nc1cccc(-c2cc(NC(=O)c3ccc(N4CCN(C)CC4)cc3)[nH]n2)c1 | –
0.09 | 0.05 | 0.42 | > 1 | 0.16 | COc1ccc(S(=O)(=O)Nc2cccc(-c3cc(NC(=O)c4ccc(N5CCN(C)CC5)cc4)[nH]n3)c2)cc1 | –
0.071 | 0.18 | > 1 | > 1 | – | Cc1nc(NCCN(C)C)cc(Nc2cc(-c3cccc(NS(=O)(=O)c4ccccc4)c3)n[nH]2)n1 | inhibition [1]: 55%
0.07 | 0.072 | > 1 | – | > 1 | O=C(Nc1cc(-c2cccc(NS(=O)(=O)c3ccccc3)c2)n[nH]1)c1ccc(OCCN2CCOCC2)cc1 | inhibition [13]: 50%
0.065 | 0.19 | > 1 | 0.85 | 0.41 | CN1CCN(c2cccc(C(=O)Nc3cc(-c4cccc(NS(=O)(=O)c5ccccc5)c4)n[nH]3)c2)CC1 | –
0.06 | 0.46 | > 1000 | > 1 | > 1 | Cc1nc(NCCN2CCOCC2)cc(Nc2cc(-c3cccc(NS(=O)(=O)c4ccccc4)c3)n[nH]2)n1 | –
0.05 | 0.024 | > 1 | 0.17 | 0.14 | Cc1nc(Nc2cc(-c3cccc(NS(=O)(=O)c4ccccc4)c3)n[nH]2)cc(N2CCN(CCO)CC2)n1 | –
0.029 | 0.1 | > 1 | 0.39 | 0.45 | O=C(Nc1cc(-c2cccc(NS(=O)(=O)c3ccccc3)c2)n[nH]1)c1ccc(N2CCOCC2)cc1 | –
0.02 | 0.15 | – | – | – | CN1CCN(c2ccc(C(=O)Nc3cc(-c4cccc(NC(=O)Nc5ccccc5)c4)n[nH]3)cc2)CC1 | –
0.015 | 0.024 | > 1 | – | > 1 | Cc1ccc(S(=O)(=O)Nc2cccc(-c3cc(NC(=O)c4ccc(N5CCN(C)CC5)cc4)[nH]n3)c2)cc1 | inhibition [13]: 50%
0.014 | 0.077 | – | – | – | CN1CCN(c2ccc(C(=O)Nc3cc(-c4cccc(N)c4)n[nH]3)cc2)CC1 | –
0.008 | 0.039 | 0.04 | 1.71 | 0.25 | CN1CCN(c2ccc(C(=O)Nc3cc(-c4cccc(NS(=O)(=O)c5cccc(Cl)c5)c4)n[nH]3)cc2)CC1 | –
